Holding throughout (format): functional, cell-based
Assay [1] concerns P388. The assay can be described thus: Cytotoxicity against mouse P388 cells after 3 days by MTT assay. The following applies: P388, 72 h. In outline: (§1)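 Modified MTT colorimetric assay. Cells seeded at 1000 cells/well and exposed to twofold serial dilutions of compound. Incubation ran 6 days for A-549 and 3 days for KB-16 and P-388. MTT (1 mg/mL) was then added for 5 h at 37 °C, formazan dissolved in DMSO, and absorbance read at 540 nm. IC50 is the concentration giving a 50% absorbance reduction versus untreated cells.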

Assay [2] has as its system A549. As to the kind of experiment: Cytotoxicity against human A549 cells after 6 days by MTT assay. The following applies: A549, 144 h. In outline:
as §1
(In general: Tetrazolium dyes change colour on reduction, which living cells bring about.)

A short description of assay [3]: Cytotoxicity against human KB16 cells after 3 days by MTT assay. The conditions noted are these: KB16, 72 h. Summed up: as §1

Converted amounts (≈) assume the structure as drawn. Where only a bound is given, the exact number is not on record here.

With `C=C1CCC[C@H]2[C@](C)(Cc3cc(C(=O)OC)cc(OC(C)=O)c3OC(C)=O)[C@@H](C)CC[C@]12C`, the IC50 (commonly the concentration needed to halve the response being measured) in assay [1] came to 1.9 µg/mL (≈ 4.16 µM); in assay [2] it was 1.5 µg/mL (≈ 3.29 µM); in assay [3] it was 1.8 µg/mL (≈ 3.94 µM).

In the case of `C=C1CCC[C@H]2[C@](C)(Cc3cc(C(=O)OC)cc(O)c3O)[C@@H](C)CC[C@]12C` [DICTYOCERATIN A], the 50% inhibitory concentration (IC50) amounted to 1.4 µg/mL (≈ 3.76 µM) in assay [1], 0.7 µg/mL (≈ 1.88 µM) in assay [2] and 1.4 µg/mL (≈ 3.76 µM) in assay [3].

On to `C=C1CCC[C@H]2[C@](C)(CC3=C(O)C(=O)C=C(OC)C3=O)[C@@H](C)CC[C@]12C` [ILIMAQUINONE], for which the results for the IC50 in assay [1], in assay [2] and in assay [3] were 0.2 µg/mL (≈ 0.558 µM), 0.4 µg/mL (≈ 1.12 µM) and 0.7 µg/mL (≈ 1.95 µM), respectively.

In the case of `C=C1CCC[C@H]2[C@](C)(Cc3cc(C(=O)OC)cc(OC)c3OC(C)=O)[C@@H](C)CC[C@]12C` [POLYFIBROSPONGOL A MONOACETATE], the figures for the half-inhibitory concentration (IC50) in assay [1], in assay [2] and in assay [3] were 3.4 µg/mL, 3.1 µg/mL and 2.1 µg/mL, respectively.

In the case of `C=C1CCC[C@H]2[C@](C)(Cc3cc(C(=O)OC)cc(OC)c3O)[C@@H](C)CC[C@]12C` [POLYFIBROSPONGOL A], the IC50 amounted to 0.7 µg/mL (≈ 1.81 µM) in assay [1], 0.6 µg/mL (≈ 1.55 µM) in assay [2] and 1.4 µg/mL (≈ 3.62 µM) in assay [3].

Regarding `C=C1CCC[C@H]2[C@](COC(C)=O)(Cc3cc(C(=O)OC)cc(OC)c3OC(C)=O)[C@@H](C)CC[C@]12C` [POLYFIBROSPONGOL B DIACETATE], the IC50 in assay [1], in assay [2] and in assay [3] was over 50 µg/mL throughout.

Consider `C=C1CCC[C@H]2[C@](CO)(Cc3cc(C(=O)OC)cc(OC)c3O)[C@@H](C)CC[C@]12C` [POLYFIBROSPONGOL B], for which the results for the half-inhibitory concentration (IC50) in assay [1], in assay [2] and in assay [3] were 1 µg/mL (≈ 2.48 µM), 1 µg/mL (≈ 2.48 µM) and 2 µg/mL (≈ 4.97 µM), respectively.

The record behind these values is ChEMBL document CHEMBL1145688, “New sesquiterpene hydroquinones from a Taiwanese marine sponge Polyfibrospongia australis” (J Nat Prod, 1997).
